In the library only some 1.9% were active in any assay of this set; here they are far more common.
MIN6 prolif = inducers of MIN6 beta-cell proliferation, primary screen, ATP luminescence, uHTS; proliferation, % at 10 µM; MIN6 cells proliferation, ATPlite luminescence, 48 h; cells starved in 0.2% serum; 100% = growth in 10% serum; 330,000 compounds, 0.29% hits;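 active = compounds whose signal lies at least 3.5 SD above the mean of all wells on their plate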;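 note: 0% = DMSO-treated cells in low-serum medium and 100% = 10% serum control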
PG9 Ab binder = binders of HIV-1 gp120 antibody PG9, primary screen, biochemical, TR-FRET; HIV-1 gp120 / PG9 antibody interaction; TR-FRET gp120-PG9 antibody binding; inhibition, % at 6.7 µM; 360,000 compounds, 0.43% hits; in the data active = inhibition above about 8.5%
Rev-erbA mod = modulators of Rev-erb alpha DNA binding, primary screen, biochemical, FITC-DNA, fluorescence polarization, uHTS. Nuclear receptor subfamily 1 group D member 1 (Homo sapiens), P20393. Rev-erbα–FITC-DNA binding, 90 min. activity, % at 10 µM. 370,000 compounds, 0.79% hits. AID 1259318, 2017;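 active = activity above about 14%, limit read from the data; passing the limit was not always enough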;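 note: 0% = DMSO wells with 35 nM protein and 100% = DMSO wells with 750 nM protein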
CR mimetic SO = reduction of superoxide in aged yeast, primary screen, HTS. S. cerevisiae aged cells, superoxide DHE fluorescence; active compounds read low. superoxide response (% of plate mean), % at 10 µM. 330,000 compounds, 0.18% hits;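 active = superoxide response under a set limit, about three screen SD below normal, cut at about 65% in these data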;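 note: yeast aged for seven days with compound at 30 °C before DHE staining; 100% = average MFI of all compound-treated wells on the plate with controls excluded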
Rce1 inhib = yeast Rce1p protease inhibitors, primary screen, biochemical, fluorescence, cell-free homogeneous | CAAX prenyl protease 2 (Saccharomyces cerevisiae (strain ATCC 204508 / S288c)), Q03530 | yeast membranes, quenched prenylated peptide cleavage fluorescence | calls only | 290,000 compounds, 0.27% hits | AID 2563, 2010;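 active = fall in fluorescence gain of 50% or more versus controls, with final raw signal at or below 3038400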;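 note: plate controls were neutral control wells for no effect and wells lacking membranes for full effect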
UCH37 DUB inh = inhibitors of human UCH37 deubiquitinase, primary screen, biochemical, Ub-AMC cleavage, fluorescence | Ubiquitin carboxyl-terminal hydrolase isozyme L5 (Homo sapiens), Q9Y5K5 | purified proteasome/UCH37 | inhibition, % (no concentration beside the values) | 330,000 compounds, 0.33% hits;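 active = mean inhibition over replicate wells above about 20%, limit read from the data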;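 note: 0% = compound-free wells with enzyme and 100% = wells lacking proteasome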
Target sequence (Q9Y5K5 whole entry, looked up): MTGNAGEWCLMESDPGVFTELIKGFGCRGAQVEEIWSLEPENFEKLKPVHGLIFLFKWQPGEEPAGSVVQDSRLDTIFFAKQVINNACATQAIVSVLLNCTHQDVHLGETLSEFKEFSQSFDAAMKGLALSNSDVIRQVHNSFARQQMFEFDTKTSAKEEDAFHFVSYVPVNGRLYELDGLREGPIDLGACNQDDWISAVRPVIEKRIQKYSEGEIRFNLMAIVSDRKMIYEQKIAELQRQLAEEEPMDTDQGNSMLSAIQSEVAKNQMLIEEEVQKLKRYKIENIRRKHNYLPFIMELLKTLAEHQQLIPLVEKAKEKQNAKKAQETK
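Material: human UCH37 enzyme supplied as purified proteasome complex / Amount: 0.15 nM proteasome as dispensed / Buffer or medium: pH 7.4 Tris-HCl (50 mM) with ovalbumin, ATP-MgCl2, DTT / Times: preincubation 30 min, reaction 25 min, room temperature / Technique: AMC fluorescence from Ub-AMC cleavage, excitation 355 nm, emission 460 nm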
Superoxide pick = superoxide lowering in aged yeast cells, confirmation, cherry picked compounds. S. cerevisiae aging, superoxide DHE fluorescence; active compounds read low. superoxide response (% of plate), % at 10 µM. 850 compounds, 1% hits. shares compounds with CR mimetic SO;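 active = superoxide signal below 65% of the plate average of sample wells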;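 note: cells aged with compound for 7 days at 30 degrees C before staining; 100% equals mean DHE fluorescence of all compound wells on the plate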
DHE counter = DHE quenching or ROS scavenging interference in aged yeast, artefact control for yeast caloric restriction mimetic project, S. cerevisiae BY4741, flow cytometry; DHE fluorescence; active compounds read low; 850 tested, under 10 active; shares compounds with CR mimetic SO; AID 435000, 2010; fluorescence response, % at 10 µM;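 active = fluorescence response below 15%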;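 note: percent of the mean fluorescence averaged over all compound wells on the plate; lower means stronger quenching of DHE signal or ROS scavenging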
* marks the source's active call; other numbers are inactive results.

O=c1c(C=NCCN2CCNCC2)c(O)n(C2CCCCC2)c(=O)n1C1CCCCC1 was read as MIN6 prolif -5.7, CR mimetic SO 102.0, Rce1 inhib inactive and UCH37 DUB inh 0.3.
`C=C1C(O)[C@@H]2O[C@]3(CC[C@H](/C=C/C(C)[C@@H]4CC(C)=CC5(O[C@H](C[C@@](C)(O)C(=O)O)CCC5O)O4)O3)CC[C@H]2O[C@@H]1C(O)CC(C)[C@H]1OC2(CCCCO2)CCC1C` (stereo not given in full) gave MIN6 prolif -4.9, CR mimetic SO 46.8*, Superoxide pick 47.7* and DHE counter 101.9.
OCC[n+]1c2ccccc2nc2ccc(N3CCOCC3)cc21 was read as MIN6 prolif -1.6, PG9 Ab binder -34.6, Rev-erbA mod -4.4, CR mimetic SO 42.5*, Rce1 inhib inactive, UCH37 DUB inh 7.2, Superoxide pick 65.7 and DHE counter 91.2.
CN1CC(C(=O)c2ccc(Cl)cc2)C(c2ccc(N(C)C)cc2)C1 (stereo not given) was read as MIN6 prolif -0.5, PG9 Ab binder -2.8, Rev-erbA mod 5.2, CR mimetic SO 98.4, Rce1 inhib inactive and UCH37 DUB inh 3.2.
For C[C@]12CCC(=O)C=C1CC[C@@H]1[C@@H]2CC[C@@]2(C)[C@H]1CC[C@]2(C)O the results were PG9 Ab binder 1.2, Rev-erbA mod -3.4 and UCH37 DUB inh 1.4.
`C[C@]12CCC3C(CC[C@H]4C[C@@H](O)CC[C@]34C)C1C[C@H](Br)[C@@H]2O` (stereo not given in full) gave MIN6 prolif -0.7, PG9 Ab binder 0.3, Rev-erbA mod -1.4, CR mimetic SO 72.6, Superoxide pick 108.1 and DHE counter 112.0.
`C[C@]12CCC3C(CC[C@H]4C[C@H](N)CC[C@]34C)C1CC[C@H]2O` (stereo not given in full) gave MIN6 prolif 1.8, PG9 Ab binder 0.4, Rev-erbA mod 1.0, CR mimetic SO 113.5, Rce1 inhib inactive, UCH37 DUB inh 6.2, Superoxide pick 103.2 and DHE counter 95.6.
Cc1cc(Cl)nc(N)n1 was read as MIN6 prolif -2.1, PG9 Ab binder -3.2, Rev-erbA mod 5.8, CR mimetic SO 51.1*, Rce1 inhib inactive, UCH37 DUB inh -2.4, Superoxide pick 99.0 and DHE counter 87.7.
For CC12CC[C@H]3[C@@H](CCC4(O)C[C@H](O)CCC34C=NNC(=O)Cc3ccccc3)C1(O)CCC2C1=CC(=O)OC1 (stereo not given in full) the results were UCH37 DUB inh 4.1.
CC(CCc1c[nH]c2ccccc12)=NO was read as UCH37 DUB inh 1.2.
For C[C@]12CCC3C(CC[C@H]4C[C@H](O)CC[C@]34C)C1C[C@@H](CCCCl)[C@@H]2O (stereo not given in full) the results were MIN6 prolif -6.3, PG9 Ab binder 0.2, Rev-erbA mod -6.9, CR mimetic SO 58.1*, Superoxide pick 68.5 and DHE counter 98.1.
Fc1cccc(F)c1CN1CCN(c2ccc(Cl)cc2)CC1 was read as MIN6 prolif 0.0, PG9 Ab binder -0.9, Rev-erbA mod 7.0, CR mimetic SO 38.4*, Rce1 inhib inactive, UCH37 DUB inh 3.6, Superoxide pick 98.8 and DHE counter 90.8.

Assay outcomes as filed in PubChem BioAssay.
